The record followed here is ChEMBL document CHEMBL4266038, “Total Synthesis of Xanthoangelol B and Its Various Fragments: Toward Inhibition of Virulence Factor Production of Staphylococcus aureus” (J Med Chem, 2018).

The term inhibition denotes the change of the read-out against control, counted positive when it falls.

Test [1] relates to Staphylococcus aureus subsp. aureus USA300. The test can be described thus: Inhibition of methicillin-resistant Staphylococcus aureus USA300 SaeRS assessed as reduction in alpha-hemolysin mediated hemolysis of human erythrocytes at 8 uM after 8 hrs by ELISA. A digest of the protocol:
(§1)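 Overnight cultures of wild-type USA300 or the saeS mutant were diluted 1:100 in TSB and grown to OD600 = 1. Cells at 5x10^5/ml were grown with compound for 8 h at 37 °C, 250 rpm. Supernatants were mixed 1:1 with 5% DPBS-washed human RBC for 30 min, then centrifuged, and hemolysis was read at OD540. Experiments were run in triplicate.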

Test [2] has the same test system. The test can be described thus: Inhibition of methicillin-resistant Staphylococcus aureus USA300 SaeRS Tn551 deletion mutant assessed as reduction in alpha-hemolysin mediated hemolysis of human erythrocytes at 8 uM after 8 hrs by ELISA relative to control. A digest of the protocol: as §1
For orientation: In an ELISA, binding on a coated surface is turned into a signal by an enzyme label.

For test [3] the test system is unchanged. In words: Inhibition of methicillin-resistant Staphylococcus aureus USA300 SaeRS assessed as reduction in alpha-hemolysin mediated hemolysis of human erythrocytes at 4 uM after 8 hrs by ELISA. A digest of the protocol: as §1
For test [4] the test system is unchanged. In words: Inhibition of methicillin-resistant Staphylococcus aureus USA300 SaeRS Tn551 deletion mutant assessed as reduction in alpha-hemolysin mediated hemolysis of human erythrocytes at 15 uM after 8 hrs by ELISA relative to control. The method in brief: as §1

The source made the active and inactive calls. No cut-off for these calls is given here.

`C=C(C)C(O)CC/C(C)=C/Cc1c(O)ccc(C(=O)/C=C/c2ccc(O)cc2)c1O` (stereo unspecified) [XANTHOANGELOL B]: the inhibition entry in test [1] and in test [3] was “Active” each time. The inhibition in test [2] amounted to 86.9%.
`C=C(C)C(O)CC/C(C)=C/Cc1c(O)ccc(C(=O)CC(O)c2ccc(O)cc2)c1O` (stereo unspecified): the inhibition result in test [1] and in test [3] was “Active” each time. For the same molecule, the inhibition in test [4] amounted to 87.4%.
